# High-throughput results as filed in PubChem BioAssay.
# HCT116 bCat-KO = primary screen for growth suppressors in beta-catenin knockout HCT116 cells (colon tumor, human); HCT116 beta-catenin knockout viability, CellTiter-Glo, 60 h; active compounds read low; viability, % at 10 µM; hit rate 1.5% among 140,000; AID 818, 2007;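 active = viability at or under a set limit, the compound median less 4 SD, cut at about 6% in these data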
# HUVEC prolif 384 = inhibitors of HUVEC proliferation, primary screen, cell-based, 384-well | CellTiter-Glo luminescence, 72 h; active compounds read low | viability, % at 10 µM (by protocol) | hit rate 1.1% among 86,000;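 active = viability at or below 30%; inactive = viability above 30%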
# HCT116 PTEN-null = growth suppression of PTEN-null HCT116, primary screen, cell-based, CellTiter-Glo. HCT116 PTEN-null viability, 60 h; active compounds read low. viability, % at 10 µM. hit rate 1.2% among 140,000. AID 827, 2007;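 active = viability at or below a set limit, 4 SD under the median of all tested compounds, cut at about 3.7% in these data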;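 also: PTEN knockout HCT116 line with beta catenin targeted HCT116 as companion control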
# Lung fibro prol = antiproliferative effect on LL 47 fibroblasts – human, LL 47 cells, CellTiter-Glo luminescence, primary screen; LL 47 human lung fibroblast viability, ATP luminescence; active compounds read low; hit rate 1.1% among 85,000; viability, % at 10 µM;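 active = viability at or below 50% in the single dose screen; inactive = viability above 50%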;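 also: compound exposure lasted 72 h before the ATP readout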
#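 Times – overnight cell rest, 72 h compound treatment at 37 °C · Test system – human lung fibroblast line LL 47, low passage · Amount – 1,150 cells in each well · Controls – cell-only wells, no compound · Doses – 0.1% DMSO in all compound wells · Measured by – CellTiter-Glo luminescence · Buffer or medium – IMEM plus 15% FBS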
# H69AR inhibit = proliferation blockers of H69AR lung cancer cells, primary screen, cell-based, human, 86K library | viability, % at 10 µM | H69AR lung tumor viability, ATP luminescence, 72 h; active compounds read low | hit rate 6% among 85,000;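 active = viability at or below 40%; inactive = viability above 40%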;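 also: multidrug resistant small cell line overexpressing MRP-1 efflux transporter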
# A number is an active result; i = inactive; nt = not tested or not shown. The full list was thinned out, with hits kept by preference.
SMILES,HCT116 bCat-KO,HUVEC prolif 384,HCT116 PTEN-null,Lung fibro prol,H69AR inhibit
CCc1ccc(-c2nc(CN3CCCC(C(=O)NCCc4ccc(OC)c(OC)c4)C3)c(C)o2)cc1 (centres undefined),1.9,i,3.0,i,37
Cc1nn2c(COc3ccc(NC(=O)c4ccccc4Cl)cc3)nnc2c2ccccc12,i,nt,i,nt,nt
CCC1CCCCN1C(=O)CSc1nnc(-c2c[nH]c3ccccc23)o1 (centres undefined),i,i,i,i,34.5
Cc1nc(SCC(=O)c2ccc(Cl)cc2)c([N+](=O)[O-])[nH]1,i,nt,i,nt,nt
CCOc1ccc(-c2nn(-c3ccccc3)cc2/C=C2\SC(N)=NC2=O)cc1C,1.1,nt,0.7,nt,nt
CCN1/C(=C/C=C/C=C/c2sc3ccccc3[n+]2CC)Sc2ccccc21,1.2,nt,1.7,nt,nt
CCC1CCCCN1S(=O)(=O)c1ccc(C(=O)Nc2nnc(-c3cccs3)o2)cc1 (centres undefined),i,i,i,i,20.5
COc1ccc(OCC(=O)N/N=C/C=C/c2ccccc2)cc1,i,nt,i,nt,nt
Cn1cc(C(=O)c2ccc(Cl)cc2Cl)cc1C(=O)N/N=C(\N)COc1ccccc1,i,i,i,i,33.4
COc1ccccc1C(=O)Oc1ccc2c(c1)O/C(=C\c1ccncc1)C2=O,i,nt,i,nt,nt
N=c1c(C(=O)NCc2ccco2)cc2c(=O)n3ccccc3nc2n1Cc1ccc(Cl)cc1,i,i,i,i,26
COc1ccc(-c2nnc3n2N=C(C)CS3)cc1,i,i,i,i,i
CC1CN(S(=O)(=O)c2ccc(NC(=O)c3cc(-c4ccccc4O)n[nH]3)cc2)CC(C)O1 (centres undefined),i,i,i,i,12
c1ccc(-c2ccccc2-c2nc(-c3cccnc3)no2)cc1,i,i,i,i,i
Cc1ccc(OCCn2c(=O)cnc3ccccc32)cc1,i,i,i,i,19.0
Cc1ccc(NCC(=O)N/N=C\c2ccc([N+](=O)[O-])o2)cc1,5.8,nt,i,nt,nt
O=P(COc1ccccc1)(c1ccccc1)c1ccccc1,i,nt,i,nt,nt
COc1cccc(C(=O)Nc2ccc3nc(N4CCOCC4)cc(C)c3c2)c1,i,i,i,i,i
Cc1ccccc1N=Cc1cccc(O)c1O,i,nt,i,nt,nt
O=C(NC(=S)Nc1cc(C(F)(F)F)ccc1N1CCOCC1)c1sc2ccccc2c1Cl,i,nt,i,nt,nt
Cc1nn2c(N3CCN(C(=O)c4ccco4)CC3)cc(C(C)(C)C)nc2c1-c1ccc(Cl)cc1,i,nt,i,nt,nt
NS(=O)(=O)c1cccc(NC(=O)COC(=O)C2(c3cccc(F)c3)CCCC2)c1,i,nt,i,nt,nt
CCNc1ccc(C(=O)OCC)cc1NC(=O)c1cccc(N(C)C)c1,i,i,i,i,22.1
CN(C)S(=O)(=O)c1cc(NC(=O)COC(=O)CCSc2ccc(Cl)cc2)ccc1Cl,i,nt,i,nt,nt
COc1cc(/C=N/NC(=O)CCC(=O)NCc2ccccc2)cc(OC)c1OC,0.4,nt,0.3,nt,nt
SMILES,HCT116 bCat-KO,HUVEC prolif 384,HCT116 PTEN-null,Lung fibro prol,H69AR inhibit
Cc1ccccc1NC(=S)NNc1ncc(C(F)(F)F)cc1Cl,i,nt,i,nt,nt
CC[C@@H](C)[C@H](NC(=O)OC(C)(C)C)c1nnc(S(=O)(=O)Cc2cc(C)ccc2C)o1,2.8,i,3.8,13.9,0.2
CN1CCN(C2=C(Cl)C(=O)N(c3ccc(Cl)c(Cl)c3)C2=O)CC1,i,i,i,i,8.5
COc1cc2c(cc1NC(=O)CSc1cccc[n+]1[O-])oc1ccccc12,i,nt,i,nt,nt
c1cnn(-c2nc(N3CCOCC3)nc(N3CCOCC3)n2)c1,i,i,i,49.0,i
Cc1ccc2nc(-c3ccc(O)cc3)c(Nc3ccc4c(c3)OCCO4)n2c1,i,i,i,i,i
COc1ccc(-n2nnnc2SCC#CCO)cc1,i,i,i,i,18
Cc1cc(C)c(S(=O)(=O)N2CCCCC2)c(C)c1N(C)S(=O)(=O)c1ccc(Cl)cc1,i,nt,i,nt,nt
O=C(N/N=C/c1c[nH]c2ccccc12)c1cc(-c2ccc(-c3ccccc3)cc2)n[nH]1,1.1,nt,1.3,nt,nt
O=C(c1ccc2c3c(cccc13)C(=O)N(O)C2=O)N1CCCCC1,i,i,i,i,24.9
c1ccc(-c2nc(N3CCN(c4ccccc4)CC3)nc(-n3ccnc3)n2)cc1,i,i,i,i,i
CCOc1ccc(-c2nnc3n2N=C(c2ccc(OC)cc2)CS3)cc1,i,i,i,i,i
Oc1[nH]c2ccccc2c1N=Nc1ccc(F)cc1,i,nt,i,nt,nt
CSc1ccccc1NC(=O)CN(c1ccccc1Br)S(C)(=O)=O,i,nt,i,nt,nt
